Screening results as filed in PubChem.
MT1-MMP act inh – MT1-MMP (human) activation inhibition; P50281; HT1080 RFP-PRO-GFP cells, GFP/RFP ratio fluorescence, overnight; percent of plate control window, DMSO zero; GFP/RFP ratio change, % at 20 µM; actives 0.061% (n = 360,000);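 active means GFP/RFP ratio change of at least 30% with cell ATP level not reduced by more than half and red fluorescence within 50% of control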
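system = RFP-PRO-GFP reporter HT1080 cells | dosing = 20 µM single dose, 1% DMSO | timing = overnight cell settling, then overnight compound exposure, 37 °C, 5% CO2 | read-out basis = GFP/RFP fluorescence ratio | controls = DMSO and RFP-L50D-GFP cell wells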
eIF4H FP inh – inhibitors of RNA binding by human eIF4H | eIF4H fluorescence polarization binding assay | inhibition, % at 35 µM | actives 0.94% (n = 290,000);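 further: calls also rest on retests at 20 µM and on dose response follow-up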
SKN-1 inh – blocks SKN-1 activity in C. elegans | C. elegans VP596 Pgst-4::GFP/RFP ratio, acrylamide-induced, 24 h | inhibition, % at 21.8 µM | actives 0.49% (n = 360,000);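 active means interference check ratio from 0.5 to 1.5 plus GFP to RFP signal ratio inhibition reaching or exceeding a fixed threshold, cut at about 30% in these data, passing the limit was not always enough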
PABP1 MLLE inh – inhibitors of microRNA-mediated deadenylation, human PABP1 MLLE binding; inhibition, % at 20 µM; actives 0.36% (n = 360,000); P11940; GST-MLLE / FITC-PAM2 fluorescence polarization; AID 588489; in the data active means inhibition above about 35%, passing the limit was not always enough;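 further: plate controls were DMSO wells with GST-MLLE for no effect and wells lacking GST-MLLE protein for full effect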
Target sequence (P11940 whole entry, looked up): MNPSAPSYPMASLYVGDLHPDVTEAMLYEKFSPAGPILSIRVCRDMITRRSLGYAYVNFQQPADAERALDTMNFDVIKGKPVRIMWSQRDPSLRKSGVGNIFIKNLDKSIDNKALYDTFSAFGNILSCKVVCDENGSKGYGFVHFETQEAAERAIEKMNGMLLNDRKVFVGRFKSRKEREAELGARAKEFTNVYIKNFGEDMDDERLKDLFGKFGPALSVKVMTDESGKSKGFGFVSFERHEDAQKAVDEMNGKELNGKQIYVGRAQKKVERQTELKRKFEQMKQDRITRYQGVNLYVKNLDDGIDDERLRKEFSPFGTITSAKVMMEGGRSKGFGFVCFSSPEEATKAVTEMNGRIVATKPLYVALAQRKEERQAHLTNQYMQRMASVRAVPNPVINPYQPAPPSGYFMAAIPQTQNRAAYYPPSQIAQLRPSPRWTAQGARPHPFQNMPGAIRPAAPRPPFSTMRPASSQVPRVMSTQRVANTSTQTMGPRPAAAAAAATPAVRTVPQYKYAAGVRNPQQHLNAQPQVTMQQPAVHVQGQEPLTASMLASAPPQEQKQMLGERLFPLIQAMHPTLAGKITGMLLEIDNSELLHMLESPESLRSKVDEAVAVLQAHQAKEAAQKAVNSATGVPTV
PABP FP inh – PABP-poly(A) binding inhibition; PABP-poly(A) RNA binding, fluorescence polarization; calls only at 35 µM; actives 1% (n = 290,000); AID 2014;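 further: calls also rest on retests at 20 µM and on dose response follow-up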
Numbers without * were called inactive; i = inactive; ? = inconclusive; nt = no result given; + = active, no number. Compounds with a hit are over-represented: about 1.8% of the library has one in this group of screens. Unless noted, how the calls were made is not given here.

SMILES	MT1-MMP act inh	eIF4H FP inh	SKN-1 inh	PABP1 MLLE inh	PABP FP inh
COc1ccccc1CNC(=O)c1cccc(S(=O)(=O)N2CCCC2)c1	3	nt	0	4	nt
CC1=C(C(=O)N(C(C)C)C(C)C)CC(CC(=O)NC2CC2)C(=O)N1Cc1ccc(F)cc1 (stereo unspecified)	1	nt	7	10	nt
Cc1cc2c(c(=O)n1Cc1ccco1)C(c1cccnc1)C(C#N)=C(N)O2 (stereo unspecified)	-2	124*	-9	3	+
CCCC1c2ccc(C)n2CCN1C(=O)Nc1ccccc1Cl (stereo unspecified)	-25	?	2	28	i
O=C(/C=C/c1ccccc1)/C=C/c1ccccc1	1	4	81*	-5	i
O=C(Cc1cccc(NC(=O)C2CCCN(C(=O)C3CCC3)C2)c1)Nc1cccc(C(=O)N2CCOCC2)c1 (stereo unspecified)	3	nt	-6	5	nt
Cc1cc2ccccn2c1C(=O)c1ccc(Cl)cc1	-6	8	17	3	i
COc1ccc(C(=O)N2CCC2(C)C(=O)O)cc1C(F)(F)F (stereo unspecified)	-1	nt	9	0	nt
COc1ccccc1/C=C1\SC(=S)N(Nc2nc(C)cc(C)n2)C1=O	6	20	3	2	i
O=C(NCCCN1CCOCC1)c1cccc(NS(=O)(=O)c2ccc(Br)cc2)c1	2	nt	-9	-10	nt
Cn1c(SCC(=O)c2ccccc2)nnc1C1COc2ccccc2O1 (stereo unspecified)	3	3	11	-60	i
COc1ccc2nc(SCC(=O)Nc3ccc(S(=O)(=O)N4CCCC4)cc3)c(C#N)cc2c1	-42	4	40*	-43	i
COc1ccc2c(c1)sc1nc(-c3ccccc3)cn12	17	5	37*	9	i
CN(C)Cc1cc(O)c(CN(C)C)cc1O	-5	80	7	79*	i
Cc1cccc(OC(=O)CN2C(=O)C3C4CCC(C4)C3C2=O)c1C (stereo unspecified)	-6	-3	-1	8	i
N#C/C(=C\c1ccc(Sc2ccc(Cl)cc2)o1)c1nc2ccccc2[nH]1	-71	58*	15	-45	+
CC(C)CSc1nc(N2CCOCC2)c2c(c1C#N)CC(C)(C)SC2	-2	-8	-27	-8	i
O=C(NC(=S)Nc1cccnc1)c1cccs1	-2	4	3	39*	i
Cc1n[nH]c(=O)nc1NCc1ccc(Cl)cc1	1	-2	-21	-1	i
Cn1c(/C=N/NC(=O)c2ccccc2)nc2ccccc21	10	-4	6	3	i
COc1nc(-c2ccccc2)ccc1-c1noc(-c2ccco2)n1	-3	-11	63*	-137	i
COc1ccc(OCC(=O)Nc2c3c(nn2C(C)(C)C)CS(=O)(=O)C3)cc1	1	-4	-16	3	i
CC1(OC(=O)C2CCCC2)C(=O)C=C2C=C(c3ccsc3)OC=C2C1=O (stereo unspecified)	3	40	23	-46	i
COc1ccc2cc(/C=C/C(=O)c3ccco3)c(Cl)nc2c1	nt	105	nt	nt	i
CC1(C(=O)Nc2cnc3ccccc3c2)CCN1C(=O)c1ccccc1CCc1ccccc1 (stereo unspecified)	-3	nt	39*	-7	nt
SMILES	MT1-MMP act inh	eIF4H FP inh	SKN-1 inh	PABP1 MLLE inh	PABP FP inh
O=C(NNS(=O)(=O)c1ccccc1)c1cccc([N+](=O)[O-])c1	2	-6	12	-31	i
COc1ccc(CCNC(=O)c2cc(COc3c(C)cccc3C)on2)c(OC)c1	2	1	2	-4	i
O=C(N/N=C\c1ccc([N+](=O)[O-])o1)c1cncc(Br)c1	-5	71*	-2	-2	+
C#CCOCCOCCOCCNc1nc(OC)nc(N2CCN(C(=O)[C@H](CCCCN)n3cc(C(N)CO)nn3)CC2)n1 (stereo partly specified)	nt	60*	nt	nt	+
Cc1ccc2sc(C)[n+](CCC(C)S(=O)(=O)[O-])c2c1 (stereo unspecified)	3	3	-7	41*	i
Cc1ccc(/C([O-])=C(/C(=S)NCc2ccco2)[n+]2ccccc2)cc1	nt	76*	nt	nt	+
CC(C)N(CC(N)=O)c1ccc(S(=O)(=O)N2CCCC2)cn1	2	nt	12	19	nt
